In ChEMBL document CHEMBL3091364, “Benzyloxybenzylammonium chlorides: Simple amine salts that display anticonvulsant activity” (Bioorg Med Chem, 2013):

What was measured:
[1] = biological target: Sodium-dependent serotonin transporter (Homo sapiens) (UniProt P31645); assay: Inhibition of SERT (unknown origin) at 10 uM relative to control
[2] = biological target: Sodium-dependent dopamine transporter (Homo sapiens) (UniProt Q01959); assay: Inhibition of DAT (unknown origin) at 10 uM relative to control
[3] = biological target: T1, Muscarinic acetylcholine receptor M4 (Homo sapiens) (UniProt P08173); assay: Inhibition of muscarinergic M4 receptor (unknown origin) at 10 uM relative to control
T1 sequence (whole entry): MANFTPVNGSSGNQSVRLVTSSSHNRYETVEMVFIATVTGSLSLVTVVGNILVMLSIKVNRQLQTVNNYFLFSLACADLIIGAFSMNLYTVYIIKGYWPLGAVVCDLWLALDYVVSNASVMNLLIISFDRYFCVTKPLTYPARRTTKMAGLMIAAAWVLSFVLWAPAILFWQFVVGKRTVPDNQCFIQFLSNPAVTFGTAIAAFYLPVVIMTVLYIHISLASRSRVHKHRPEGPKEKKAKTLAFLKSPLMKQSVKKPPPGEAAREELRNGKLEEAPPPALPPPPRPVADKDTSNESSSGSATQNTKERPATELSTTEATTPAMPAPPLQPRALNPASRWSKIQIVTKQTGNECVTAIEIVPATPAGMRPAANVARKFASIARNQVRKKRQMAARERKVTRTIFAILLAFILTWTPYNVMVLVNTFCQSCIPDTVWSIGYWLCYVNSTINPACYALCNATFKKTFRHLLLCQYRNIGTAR

[4] = biological target: Histamine H3 receptor (Homo sapiens) (UniProt Q9Y5N1); assay: Inhibition of histamine H3 receptor (unknown origin) at 10 uM relative to control
[5] = biological target: Sigma non-opioid intracellular receptor 1 (Homo sapiens) (UniProt Q99720); assay: Inhibition of sigma-1 receptor (unknown origin) at 10 uM relative to control
[6] = biological target: Mu-type opioid receptor (Homo sapiens) (UniProt P35372); assay: Inhibition of mu opioid receptor (unknown origin) at 10 uM relative to control
[7] = biological target: Kappa-type opioid receptor (Homo sapiens) (UniProt P41145); assay: Inhibition of kappa opioid receptor (unknown origin) at 10 uM relative to control
[8] = biological target: Translocator protein (Homo sapiens) (UniProt P30536); assay: Inhibition of PBR (unknown origin) at 10 uM relative to control
Rattus norvegicus [9] = organism: Rattus norvegicus; assay: Inhibition of BZP receptor in rat brain at 10 uM relative to control; format: tissue-based
[10] = biological target: T2, Alpha-2C adrenergic receptor (Homo sapiens) (UniProt P18825); assay: Inhibition of adrenergic alpha-2C receptor (unknown origin) at 10 uM relative to control
T2 sequence (whole entry): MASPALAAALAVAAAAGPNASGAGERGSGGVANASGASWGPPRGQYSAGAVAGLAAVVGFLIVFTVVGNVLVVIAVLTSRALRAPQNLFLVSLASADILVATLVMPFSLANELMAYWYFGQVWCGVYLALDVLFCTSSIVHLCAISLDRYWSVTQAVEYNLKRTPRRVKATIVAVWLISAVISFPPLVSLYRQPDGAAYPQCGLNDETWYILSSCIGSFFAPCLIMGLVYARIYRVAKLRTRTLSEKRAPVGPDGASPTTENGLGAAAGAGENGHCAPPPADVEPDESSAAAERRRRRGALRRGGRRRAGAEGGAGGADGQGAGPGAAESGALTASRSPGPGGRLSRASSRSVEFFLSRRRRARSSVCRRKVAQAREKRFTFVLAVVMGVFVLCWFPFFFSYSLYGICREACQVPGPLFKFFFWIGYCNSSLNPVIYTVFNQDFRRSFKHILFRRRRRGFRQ

[11] = biological target: 5-hydroxytryptamine receptor 6 (Homo sapiens) (UniProt P50406); assay: Inhibition of 5-HT6 receptor (unknown origin) at 10 uM relative to control
[12] = biological target: 5-hydroxytryptamine receptor 7 (Homo sapiens) (UniProt P34969); assay: Inhibition of 5-HT7 receptor (unknown origin) at 10 uM relative to control
[13] = biological target: 5-hydroxytryptamine receptor 5A (Homo sapiens) (UniProt P47898); assay: Inhibition of 5-HT5A receptor (unknown origin) at 10 uM relative to control
[14] = biological target: 5-hydroxytryptamine receptor 2B (Homo sapiens) (UniProt P41595); assay: Inhibition of 5-HT2B receptor (unknown origin) at 10 uM relative to control
[15] = biological target: 5-hydroxytryptamine receptor 2A (Homo sapiens) (UniProt P28223); assay: Inhibition of 5-HT2A receptor (unknown origin) at 10 uM relative to control
[16] = biological target: 5-hydroxytryptamine receptor 1D (Homo sapiens) (UniProt P28221); assay: Inhibition of 5-HT1D receptor (unknown origin) at 10 uM relative to control
[17] = biological target: T3, 5-hydroxytryptamine receptor 1A (Homo sapiens) (UniProt P08908); assay: Inhibition of 5-HT1A receptor (unknown origin) at 10 uM relative to control
T3 sequence (whole entry): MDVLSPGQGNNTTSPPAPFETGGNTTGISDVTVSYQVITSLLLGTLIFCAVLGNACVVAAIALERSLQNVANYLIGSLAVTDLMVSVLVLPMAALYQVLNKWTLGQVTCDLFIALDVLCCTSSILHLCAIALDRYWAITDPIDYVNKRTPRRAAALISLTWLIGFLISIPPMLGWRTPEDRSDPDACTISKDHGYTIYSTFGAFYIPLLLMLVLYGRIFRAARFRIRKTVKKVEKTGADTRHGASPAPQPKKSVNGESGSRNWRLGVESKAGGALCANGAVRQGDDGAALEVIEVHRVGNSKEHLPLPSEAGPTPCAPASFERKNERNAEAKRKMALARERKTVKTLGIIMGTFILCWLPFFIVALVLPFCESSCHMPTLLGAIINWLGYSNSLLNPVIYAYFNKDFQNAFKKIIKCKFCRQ

Rattus norvegicus [18] = assay: Anticonvulsant activity in po dosed albino Sprague-Dawley rat assessed as protection against maximal electroshock-induced seizures measured at 0.25 to 4 hrs; format: functional
Summary of the method: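 Screened under the NINDS ASP in male albino Carworth Farms No. 1 mice (ip) or male albino Sprague-Dawley rats (ip or po), using MES, 6 Hz (32 mA) and subcutaneous pentylenetetrazol seizure tests. Initial qualitative tests used preset doses (e.g., 30, 50, 100 mg/kg). ED50 values with 95% confidence intervals came from dose–response data collected at the time of peak effect.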

[19] = Toxicity in ip dosed albino Sprague-Dawley rat assessed as behavioral changes measured at 0.25 to 4 hrs; format: organism-based; conditions: in vivo
Summary of the method: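 Male albino Sprague-Dawley rats given compound intraperitoneally or orally (NINDS ASP); neurological impairment judged from behavioral toxicity effects. Preset screening doses (e.g., 30 mg/kg); for adequately active compounds, TD50 (mg/kg, 95% confidence intervals) derived from dose–effect data at time of peak effect.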

Translocator protein (Homo sapiens), sequence (P30536 whole entry): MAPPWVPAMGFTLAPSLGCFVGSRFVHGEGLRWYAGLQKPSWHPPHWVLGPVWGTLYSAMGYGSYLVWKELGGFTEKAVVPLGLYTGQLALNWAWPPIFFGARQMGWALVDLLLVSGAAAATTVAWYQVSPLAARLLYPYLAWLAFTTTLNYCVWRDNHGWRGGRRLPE
Histamine H3 receptor (Homo sapiens), sequence (Q9Y5N1 whole entry): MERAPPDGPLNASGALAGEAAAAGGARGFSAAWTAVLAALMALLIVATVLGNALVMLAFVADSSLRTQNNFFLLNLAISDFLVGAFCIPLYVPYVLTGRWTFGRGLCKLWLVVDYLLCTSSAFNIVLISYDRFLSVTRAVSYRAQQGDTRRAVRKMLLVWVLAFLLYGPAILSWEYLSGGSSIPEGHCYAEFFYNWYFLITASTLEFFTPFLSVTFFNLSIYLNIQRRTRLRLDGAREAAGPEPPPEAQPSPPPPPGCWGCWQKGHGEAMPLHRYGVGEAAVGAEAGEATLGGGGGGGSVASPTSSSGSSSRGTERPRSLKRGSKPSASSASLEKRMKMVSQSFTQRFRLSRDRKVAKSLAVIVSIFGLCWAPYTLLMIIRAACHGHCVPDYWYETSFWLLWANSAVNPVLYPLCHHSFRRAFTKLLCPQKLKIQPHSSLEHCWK
Kappa-type opioid receptor (Homo sapiens), sequence (P41145 whole entry): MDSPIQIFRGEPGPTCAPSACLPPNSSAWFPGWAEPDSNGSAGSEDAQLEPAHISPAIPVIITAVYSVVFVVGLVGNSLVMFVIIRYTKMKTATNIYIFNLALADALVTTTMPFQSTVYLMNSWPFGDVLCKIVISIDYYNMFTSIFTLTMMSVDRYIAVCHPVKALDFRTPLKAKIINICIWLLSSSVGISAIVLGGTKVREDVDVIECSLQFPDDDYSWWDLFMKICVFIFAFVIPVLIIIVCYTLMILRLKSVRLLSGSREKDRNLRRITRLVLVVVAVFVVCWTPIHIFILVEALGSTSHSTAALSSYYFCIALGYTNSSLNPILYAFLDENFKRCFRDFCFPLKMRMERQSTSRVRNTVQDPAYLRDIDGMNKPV
Mu-type opioid receptor (Homo sapiens), sequence (P35372 whole entry): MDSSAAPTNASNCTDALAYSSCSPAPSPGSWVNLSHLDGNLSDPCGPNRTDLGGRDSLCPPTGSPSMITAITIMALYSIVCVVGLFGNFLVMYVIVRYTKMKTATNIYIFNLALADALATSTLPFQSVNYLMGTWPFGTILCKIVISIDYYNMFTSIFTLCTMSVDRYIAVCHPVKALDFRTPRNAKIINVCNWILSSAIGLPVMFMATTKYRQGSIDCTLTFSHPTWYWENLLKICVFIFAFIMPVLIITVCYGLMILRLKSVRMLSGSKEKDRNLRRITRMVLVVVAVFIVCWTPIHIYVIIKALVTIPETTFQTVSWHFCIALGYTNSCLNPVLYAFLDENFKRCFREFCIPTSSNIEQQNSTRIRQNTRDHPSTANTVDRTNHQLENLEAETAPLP
Sodium-dependent serotonin transporter (Homo sapiens), sequence (P31645 whole entry, looked up): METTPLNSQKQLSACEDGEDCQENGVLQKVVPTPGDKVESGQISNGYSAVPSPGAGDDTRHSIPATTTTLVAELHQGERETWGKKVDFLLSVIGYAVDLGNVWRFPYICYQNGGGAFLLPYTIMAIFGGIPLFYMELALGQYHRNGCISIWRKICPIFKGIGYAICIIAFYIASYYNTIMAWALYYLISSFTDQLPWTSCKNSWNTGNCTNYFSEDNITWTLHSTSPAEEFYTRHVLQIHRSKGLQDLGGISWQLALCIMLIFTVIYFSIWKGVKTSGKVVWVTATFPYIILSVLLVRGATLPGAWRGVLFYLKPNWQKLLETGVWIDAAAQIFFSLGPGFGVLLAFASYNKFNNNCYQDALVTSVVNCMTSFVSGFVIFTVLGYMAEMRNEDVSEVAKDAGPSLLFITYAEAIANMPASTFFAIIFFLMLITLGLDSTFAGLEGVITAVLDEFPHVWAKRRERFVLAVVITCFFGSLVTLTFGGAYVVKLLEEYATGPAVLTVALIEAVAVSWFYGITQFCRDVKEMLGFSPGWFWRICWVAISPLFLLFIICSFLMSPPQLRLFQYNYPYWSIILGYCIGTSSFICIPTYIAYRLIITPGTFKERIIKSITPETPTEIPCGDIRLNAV
5-hydroxytryptamine receptor 5A (Homo sapiens), sequence (P47898 whole entry): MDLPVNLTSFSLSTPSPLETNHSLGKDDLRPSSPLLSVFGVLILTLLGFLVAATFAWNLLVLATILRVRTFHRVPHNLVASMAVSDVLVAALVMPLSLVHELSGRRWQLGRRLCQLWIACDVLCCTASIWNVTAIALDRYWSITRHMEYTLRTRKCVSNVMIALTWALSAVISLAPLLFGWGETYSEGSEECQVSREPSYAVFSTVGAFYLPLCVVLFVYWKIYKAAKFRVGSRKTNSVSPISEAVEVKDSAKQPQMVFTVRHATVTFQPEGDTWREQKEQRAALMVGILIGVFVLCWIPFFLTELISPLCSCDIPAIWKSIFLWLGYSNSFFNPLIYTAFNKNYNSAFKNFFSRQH
5-hydroxytryptamine receptor 6 (Homo sapiens), sequence (P50406 whole entry): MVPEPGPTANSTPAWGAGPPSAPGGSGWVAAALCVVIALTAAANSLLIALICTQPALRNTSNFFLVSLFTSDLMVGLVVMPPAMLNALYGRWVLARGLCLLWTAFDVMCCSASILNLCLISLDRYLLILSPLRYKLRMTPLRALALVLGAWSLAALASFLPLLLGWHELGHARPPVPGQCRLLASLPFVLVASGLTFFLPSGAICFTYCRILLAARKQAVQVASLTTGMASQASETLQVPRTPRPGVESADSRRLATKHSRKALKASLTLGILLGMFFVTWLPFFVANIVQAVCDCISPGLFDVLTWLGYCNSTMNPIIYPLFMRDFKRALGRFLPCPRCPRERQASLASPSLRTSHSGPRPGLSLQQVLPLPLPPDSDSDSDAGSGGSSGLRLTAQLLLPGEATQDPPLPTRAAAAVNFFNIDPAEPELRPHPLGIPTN
5-hydroxytryptamine receptor 7 (Homo sapiens), sequence (P34969 whole entry): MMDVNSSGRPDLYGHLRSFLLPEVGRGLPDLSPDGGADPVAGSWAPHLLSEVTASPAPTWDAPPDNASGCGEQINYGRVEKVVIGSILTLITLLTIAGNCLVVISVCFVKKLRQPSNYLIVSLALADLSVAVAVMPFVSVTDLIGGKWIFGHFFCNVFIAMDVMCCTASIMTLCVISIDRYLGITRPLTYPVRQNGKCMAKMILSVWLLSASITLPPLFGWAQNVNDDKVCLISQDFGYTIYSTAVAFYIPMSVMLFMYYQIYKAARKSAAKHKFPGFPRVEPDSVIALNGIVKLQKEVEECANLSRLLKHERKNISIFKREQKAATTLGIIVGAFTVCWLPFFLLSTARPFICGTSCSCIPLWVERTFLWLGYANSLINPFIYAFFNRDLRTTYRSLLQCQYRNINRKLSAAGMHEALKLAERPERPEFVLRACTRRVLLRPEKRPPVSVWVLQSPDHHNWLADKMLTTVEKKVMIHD
5-hydroxytryptamine receptor 2A (Homo sapiens), sequence (P28223 whole entry): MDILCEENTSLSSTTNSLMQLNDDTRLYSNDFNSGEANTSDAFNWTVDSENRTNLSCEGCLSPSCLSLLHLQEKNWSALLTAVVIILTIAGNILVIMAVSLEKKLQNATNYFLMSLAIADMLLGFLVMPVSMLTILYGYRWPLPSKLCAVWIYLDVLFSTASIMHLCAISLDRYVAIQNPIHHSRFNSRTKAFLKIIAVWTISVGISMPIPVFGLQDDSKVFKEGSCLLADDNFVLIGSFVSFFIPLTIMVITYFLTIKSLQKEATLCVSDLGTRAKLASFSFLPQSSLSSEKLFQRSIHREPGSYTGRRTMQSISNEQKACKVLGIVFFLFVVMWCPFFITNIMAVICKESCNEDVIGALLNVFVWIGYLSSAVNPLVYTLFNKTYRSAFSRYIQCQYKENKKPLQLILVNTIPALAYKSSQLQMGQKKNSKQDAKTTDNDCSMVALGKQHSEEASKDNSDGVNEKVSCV
5-hydroxytryptamine receptor 1D (Homo sapiens), sequence (P28221 whole entry): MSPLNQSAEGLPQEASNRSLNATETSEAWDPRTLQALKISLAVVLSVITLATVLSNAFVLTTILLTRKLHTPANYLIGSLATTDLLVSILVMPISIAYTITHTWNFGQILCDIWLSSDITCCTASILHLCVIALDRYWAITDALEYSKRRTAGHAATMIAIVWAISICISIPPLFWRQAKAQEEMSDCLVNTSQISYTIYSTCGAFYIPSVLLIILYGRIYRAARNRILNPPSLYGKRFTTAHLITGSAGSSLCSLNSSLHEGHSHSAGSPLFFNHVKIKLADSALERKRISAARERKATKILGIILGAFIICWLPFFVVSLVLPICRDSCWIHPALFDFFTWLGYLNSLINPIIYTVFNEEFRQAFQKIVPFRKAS
Sodium-dependent dopamine transporter (Homo sapiens), sequence (Q01959 whole entry): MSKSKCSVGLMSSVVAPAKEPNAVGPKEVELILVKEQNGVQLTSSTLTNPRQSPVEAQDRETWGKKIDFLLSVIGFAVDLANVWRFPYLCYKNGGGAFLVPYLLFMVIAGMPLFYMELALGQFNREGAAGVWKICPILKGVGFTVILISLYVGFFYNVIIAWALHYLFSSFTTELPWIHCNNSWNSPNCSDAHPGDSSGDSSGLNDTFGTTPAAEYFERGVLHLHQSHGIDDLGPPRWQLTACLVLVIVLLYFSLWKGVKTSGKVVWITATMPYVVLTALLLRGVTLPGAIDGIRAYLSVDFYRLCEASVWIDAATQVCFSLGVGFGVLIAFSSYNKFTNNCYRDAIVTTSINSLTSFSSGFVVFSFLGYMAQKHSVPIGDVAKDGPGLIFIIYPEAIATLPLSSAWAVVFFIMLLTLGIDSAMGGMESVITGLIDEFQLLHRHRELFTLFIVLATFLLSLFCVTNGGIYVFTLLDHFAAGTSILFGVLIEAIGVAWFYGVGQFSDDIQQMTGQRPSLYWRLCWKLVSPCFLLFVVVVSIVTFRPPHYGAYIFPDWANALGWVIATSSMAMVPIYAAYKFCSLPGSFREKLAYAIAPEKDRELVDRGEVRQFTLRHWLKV

| SMILES | inhibition [1] [%] | inhibition [2] [%] | inhibition [3] [%] | inhibition [4] [%] | inhibition [5] [%] | inhibition [6] [%] | inhibition [7] [%] | inhibition [8] [%] | inhibition (Rattus norvegicus [9]) [%] | inhibition [10] [%] | inhibition [11] [%] | inhibition [12] [%] | inhibition [13] [%] | inhibition [14] [%] | inhibition [15] [%] | inhibition [16] [%] | inhibition [17] [%] | ED50 (Rattus norvegicus [18]) [mg/kg] | TD50 [19] [mg/kg] |
| --- | --- | --- | --- | --- | --- | --- | --- | --- | --- | --- | --- | --- | --- | --- | --- | --- | --- | --- | --- |
| Cl.NCc1ccc(OCc2ccc(Cl)cc2)cc1 | 53.8 | 75.7 | 3.5 | 35.3 | 90.6 | -2.3 | 16.6 | 12 | 6.5 | 52.1 | 50.5 | 45.4 | 36.6 | 40.6 | 92.6 | 1.6 | 3.7 | > 30 | > 30 |
| Cl.NCc1ccc(OCc2ccccc2F)cc1 | 34.4 | 61.7 | -9 | -0.4 | 102 | – | 3.6 | 26.8 | -1.5 | 33 | 21.3 | 43.5 | -5.2 | 82.4 | 75.7 | – | 32.3 | > 30 | > 50 |
| Cl.NCc1ccc(OCc2ccccc2)cc1 | 49.1 | 72.2 | – | 11.2 | 97.7 | -5.8 | 6 | 11.8 | 12.7 | 47.6 | 26.9 | 56.3 | 1.2 | 55.7 | 76.8 | -3.3 | 16 | > 30 | > 50 |
| Cl.NCc1ccc(OCc2cccc(F)c2)cc1 | 83.4 | 76.8 | – | -2.8 | 102 | -8.6 | 1.3 | 15.2 | 25.8 | – | 44.8 | 59.1 | – | 87.3 | 88.6 | – | 50.1 | > 30 | > 30 |
| Cl.NCc1ccc(OCc2ccc(OC(F)(F)F)cc2)cc1 | 10.6 | 70.5 | -4.7 | 21.1 | 91.1 | -5.6 | 2.6 | 5.6 | 0.3 | 42.2 | 8.9 | 29.3 | -1.8 | 34.4 | 94.7 | 4.9 | 22.3 | > 30 | > 50 |
| Cl.NCc1ccc(OCc2cccc(Cl)c2)cc1 | 76.5 | 84.1 | 0.2 | 19.3 | 89.4 | -2.2 | 13.9 | 50 | -4.4 | 81.1 | 52.4 | -1.9 | 44.9 | 39.8 | 88.2 | -0.7 | 7.5 | > 30 | > 30 |
| Cl.NCc1ccc(OCc2cccc(OC(F)(F)F)c2)cc1 | 55.7 | 45.5 | 4.3 | 21.7 | 96.9 | 2.8 | 9.8 | 3.6 | 19.8 | 46.6 | 34.3 | 43.6 | 0.2 | 51.4 | 88 | 12.3 | 50 | > 30 | > 30 |
| Cl.NCc1ccc(OCc2ccccc2OC(F)(F)F)cc1 | 31.4 | 50.7 | 1.6 | 11.8 | 92.9 | -4.8 | 6.6 | 4.7 | 5.9 | 40.2 | 22 | 38.7 | -0.1 | 49 | 73.8 | 0.5 | 10.1 | – | – |
| Cl.NCc1ccc(OCc2ccc(F)cc2)cc1 | 71.3 | 48.2 | 10.4 | 35 | 92.7 | -5.5 | 14.2 | -2.3 | 8.9 | 40.2 | 18.1 | 67.7 | 8.5 | 46.5 | 77.1 | 12.7 | 36 | > 30 | > 30 |
